Compound activity: PubChem, Broad Institute
Compounds with a hit are over-represented: about 2.1% of the library has one in this group of screens.
CAL PDZ FP-1: untagged CAL PDZ binding inhibitors, primary screen, biochemical, fluorescence polarization, HTS | Golgi-associated PDZ and coiled-coil motif-containing protein (Homo sapiens), Q9HD26 | purified CAL PDZ, TMR-peptide fluorescence polarization, 1 h | inhibition, % at 24.9 µM | 0.92% of 300,000 active | AID 602252, 2012;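 active = mean inhibition of at least 30% with at least half of replicates also reaching 30%; inconclusive = no clear call, values can overlap the other calls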;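 note: 0% = DMSO neutral control and 100% = excess unlabeled competitor peptide PRC23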
ARNT TACC3 PPI: disruptors of ARNT/TACC3 protein interaction, primary screen, biochemical, AlphaScreen, single concentration; Transforming acidic coiled-coil-containing protein 3 (Homo sapiens), Q9Y6A5; AlphaScreen His-ARNT PAS-B/GST-TACC3 binding, luminescence; TACC3 fragment carries E629A point mutation; inhibition, % at 9.99 µM; 0.66% of 390,000 active; AID 623870, 2012;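 active = mean inhibition of replicates at least 50% and at least half of replicates each reaching 50%; inconclusive = half or more replicates reach 50% but mean below 50%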;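 note: 0% = complete ARNT plus TACC3 wells and 100% = ARNT alone without TACC3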
SR-BI DiI-HDL act: activators of SR-BI mediated DiI-HDL uptake, primary screen, ldlA[mSR-BI] CHO cells, DiI fluorescence | 3 h; 100 = double the neutral-control signal | activation, % at 12.5 µM | 0.096% of 320,000 active;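 active = mean replicate activation of at least 60% and every replicate at or above 60%; inconclusive = mean or all-replicate condition met, but not both; inactive = mean below 60% and not all replicates reaching 60%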;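 note: 0% = median plate neutral-control signal and 100% = twice that signal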
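Material: SR-BI-overexpressing, LDLR-lacking CHO cells | Dosing: Single compound concentration, delivered by pin transfer | Probe or stimulus: Labelled HDL, 10 µg/mL | Signal: Bottom-read cell fluorescence after medium removal, ex 550/em 595 nm | Schedule: 3 h, 37 °C | Evaluation: HDL uptake via cellular fluorescence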
miR-122 sensor: miR-122 Renilla sensor signal increase in Huh7, primary screen, miR-122 inhibitor project, cell-based, single point, plate reader. 0.3% of 340,000 active. activation (reporter increase), % at 12.5 µM. Huh7 miR-122 Renilla luciferase sensor, 48 h; neutral wells = 0, positive control = 100;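 active = mean replicate activation score at least 90 and every replicate individually at or above 90; inconclusive = only one of the two criteria met; inactive = neither criterion met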;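 note: higher luciferase means less miR-122 activity so hits act as miR-122 inhibitors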
CAL PDZ FP-2: CAL PDZ peptide-binding inhibitors, primary screen, biochemical, fluorescence polarization, Cer-tagged CAL PDZ, HTS; Golgi-associated PDZ and coiled-coil motif-containing protein (Homo sapiens), Q9HD26; purified CAL PDZ, TMR-peptide fluorescence polarization, 1 h; inhibition, % at 20 µM; 0.02% of 330,000 active;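 active = highest replicate inhibition of at least 40%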;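 note: plate controls were DMSO neutral control wells for no effect and unlabeled competitor peptide control wells for full effect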
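Read-out basis: mP drop reported as inhibition | Assay system: Tagged CAL PDZ protein CerCALP, purified | Benchmarks: Unlabelled peptide for full inhibition, DMSO wells as neutral | Schedule: 1 h incubation at room temperature before polarization reading | Buffer or medium: Sodium phosphate/NaCl buffer pH 7.4 with TCEP, IgG, Thesit | Doses: Single point, 20 µM | Measured by: Fluorescence polarization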
SR-BI HDL uptake: inhibitors of SR-BI mediated HDL lipid uptake, primary screen, ldlA[mSR-BI] cells, fluorescence, single point; Scavenger receptor class B member 1 (Mus musculus), Q61009; ldlA[mSR-BI] CHO cells, DiI-HDL uptake fluorescence, 3 h; inhibition, % at 12.5 µM; 0.96% of 320,000 active;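 active = mean replicate inhibition of at least 70% and a set share of replicates each scoring 70 or more; inconclusive = meets just one of the two criteria; inactive = fails both criteria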;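 note: 0% = median of neutral control wells and 100% = median of positive control wells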
Target sequence (Q61009 whole entry, looked up): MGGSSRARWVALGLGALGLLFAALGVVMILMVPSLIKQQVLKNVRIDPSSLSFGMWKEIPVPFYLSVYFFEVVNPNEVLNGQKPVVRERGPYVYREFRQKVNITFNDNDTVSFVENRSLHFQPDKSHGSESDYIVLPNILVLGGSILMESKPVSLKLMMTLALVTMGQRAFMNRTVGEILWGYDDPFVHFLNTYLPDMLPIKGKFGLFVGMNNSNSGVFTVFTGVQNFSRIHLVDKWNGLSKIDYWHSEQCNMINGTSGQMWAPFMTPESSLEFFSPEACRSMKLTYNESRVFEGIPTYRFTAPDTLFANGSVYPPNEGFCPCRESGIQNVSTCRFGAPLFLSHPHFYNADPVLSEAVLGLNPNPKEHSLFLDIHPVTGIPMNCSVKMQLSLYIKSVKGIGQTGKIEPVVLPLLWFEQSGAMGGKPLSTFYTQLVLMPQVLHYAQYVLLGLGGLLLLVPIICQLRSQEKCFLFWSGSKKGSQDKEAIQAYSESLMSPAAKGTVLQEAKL
An asterisk follows results filed as active; ? = inconclusive; nt = not tested or not shown; ! = a repeat was not active; [ ] = remark or other dose.

SMILES | CAL PDZ FP-1 | ARNT TACC3 PPI | SR-BI DiI-HDL act | miR-122 sensor | CAL PDZ FP-2 | SR-BI HDL uptake
CCOC(=O)c1sc2nc(SC)nc(-c3ccc(Cl)cc3)c2c1N | -1.6 | -0.7 | -87.2 | -5.7 | -0.8 | 87.2*
CCCC#Cc1ccc2c(c1)O[C@@H](CN(C)CC1CCOCC1)[C@H](C)CN([C@H](C)CO)S2(=O)=O | nt | -1.0 | nt | 6.5[16.7 µM] | nt | nt
COC(=O)[C@@H]1[C@@H](CO)[C@@H]2Cn3c(ccc(C4=CCCC4)c3=O)[C@@H]2N1C(=O)C1CCC1 | nt | -4.0 | nt | 2.1[16.7 µM] | nt | nt
CC1CN(C(=O)c2cc(S(=O)(=O)N3CCCCC3)ccc2Cl)CC(C)O1 (stereo not drawn) | 39.1* | nt | 9.4 | -0.9 | -0.1 | -9.4
Cc1ccc(N2C(=O)[C@@H]3[C@H](C2=O)C2c4ccccc4C=CN2[C@@H]3C(=O)c2ccco2)cc1 (stereo partly drawn) | -2.6 | 21.5 | -7.2 | 19.1 | nt | 7.2
N#CCCN1CCCc2cc(N=Nc3ccc(C(F)(F)F)cc3)ccc21 | -2.3 | 16.9 | -98.1 | -1.0 | 1.2 | 98.1*
Cc1cccc(CC(=O)NCC(=O)NCc2cc(=O)n(C)c(=O)n2C)c1 | 62.1* | 1.8 | 9.2 | -9.1 | -1.0 | -9.2
CNC(=O)c1c(NC(=O)c2ccc(N3C(=O)CCC3=O)cc2)sc2c1CCCC2 | nt | 2.3 | -86.5 | -7.0 | -4.2 | 86.5*
COc1ccc(C(=O)c2cc([N+](=O)[O-])ccc2N2CCCC2)cc1 | -2.0 | 4.7 | -70.4 | nt | -0.3 | 70.4*
O=C(Oc1ccccc1)N1CCOCC1 | 74.0* | 10.3 | -1.9 | 4.8 | 13.1 | 1.9
Cc1c(C)c2ccc(OC(C)C(=O)NCCCn3ccnc3)c(C)c2oc1=O (stereo not drawn) | 71.1* | 5.6 | -4.0 | 5.6 | -0.5 | 4.0
O=C(CCCCn1c(=O)[nH]c2ccccc2c1=O)NCCC1=CCCCC1 | 83.3* | -8.3 | -21.9 | 13.7 | -1.0 | 21.9
Cc1ccc(C(=O)Nc2cccc(C(=O)N/N=C/c3ccc(F)cc3)c2)cc1 | 75.4* | -19.9 | -75.9 | nt | -2.0 | 75.9*
O=C(COC(=O)c1cc([N+](=O)[O-])ccc1N1CCOCC1)Nc1ccccc1OC(F)F | nt | 5.1 | -73.7 | -4.3 | -0.4 | 73.7*
CCC(=O)Nc1ccc2c(c1)C(=O)N(C)C[C@@H](OC)[C@H](C)CN(C(=O)Cc1ccccn1)[C@H](C)CO2 | nt | 10.4 | nt | nt | nt | nt
FC(F)Oc1ccc(NC(=S)NCc2nc3ccccc3[nH]2)cc1 | 40.7* | 10.1 | 29.7 | nt | -2.1 | -29.7
C/C=C/c1ccc2c(c1)O[C@H](CN(C)C(=O)CC)[C@H](C)CN([C@H](C)CO)S2(=O)=O | nt | -3.6 | nt | -3.6[16.7 µM] | nt | nt
COc1cc(C(=O)O)nc2ccccc12 | -5.2 | 57.9* | 12.7 | -1.5 | -0.6 | -12.7
Nc1nnc(SCC(=O)c2ccc([N+](=O)[O-])cc2)s1 | 34.8* | 8.1 | 43.4 | -1.3 | 16.7 | -43.4
C[C@H]1CN([C@@H](C)CO)C(=O)Cc2cc(NC(=O)c3ccncc3)ccc2O[C@H]1CN(C)S(C)(=O)=O | nt | 5.3 | nt | -2.5[16.7 µM] | nt | nt
COc1ccc(-c2cnc3c(c2)C(=O)N([C@H](C)CO)C[C@H](C)[C@H](CN(C)S(=O)(=O)c2cccc(OC)c2)O3)cc1 | nt | nt | nt | -5.4[16.7 µM] | nt | nt
O=C(Cn1cnc([N+](=O)[O-])n1)N/N=C/c1ccc(O)cc1O | 3.0 | 63.5* | -3.1 | nt | 0.0 | 3.1
COc1cccc(-c2c(-c3cc(OC)cc(OC)c3)n(C)c3ccc(-c4ccc5[nH]ccc5c4)cc23)c1 | -4.5 | -2.1 | -63.2 | 6.2 | 0.5 | 63.2
Cc1ccc2[nH]c3c(c2c1)CCCC3=O | 7.6 | -2.2 | -7.4 | -1.4 | -2.5 | 7.4
COc1cc2c(C#N)c(N3CCCC3)nc(N)c2c(N)n1 | 1.1 | 33.7*! | -35.2 | -0.9 | 1.6 | 35.2
SMILES | CAL PDZ FP-1 | ARNT TACC3 PPI | SR-BI DiI-HDL act | miR-122 sensor | CAL PDZ FP-2 | SR-BI HDL uptake
CC(=O)/C(N=Nc1c(C)n(C)n(-c2ccccc2)c1=O)=C(\C)O | -2.0 | 34.6 | 5.1 | -6.8 | -1.4 | -5.1
CC(=O)N(C)C[C@@H]1Oc2cc(C3=CCCCC3)ccc2S(=O)(=O)N([C@H](C)CO)C[C@H]1C | nt | nt | nt | -0.8[16.7 µM] | nt | nt
C[C@@H]1CCCCO[C@H](CN(C)Cc2ccncc2)[C@@H](C)CN([C@@H](C)CO)C(=O)c2cc(NC(=O)Nc3ccccc3)ccc2O1 | nt | -0.6 | nt | 25.9[16.7 µM] | nt | nt
COc1ccc(C#Cc2cnc3c(c2)C(=O)N([C@H](C)CO)C[C@@H](C)[C@@H](CN(C)CC2CC2)O3)cc1 | nt | nt | nt | -0.1[16.7 µM] | nt | nt
Cc1cc(C(=O)Nc2sc3c(c2C#N)CCCCC3)cs1 | nt | 2.2 | -78.8 | 10.9 | -0.7 | 78.8*
C[C@H](CO)N1C[C@H](C)[C@H](CN(C)S(C)(=O)=O)Oc2ccc(NS(=O)(=O)c3ccc(Cl)cc3)cc2CC1=O | nt | -8.2 | nt | -4.1[16.7 µM] | nt | nt
COc1cc(-c2nnc(-c3cccs3)o2)cc(OC)c1OC | -0.4 | -6.1 | -22.7 | -4.2 | -0.8 | 41.8
COC(=O)C1=C(O)/C(=C\c2ccc(OCC(=O)Nc3ccccc3OC)cc2)N=C1C | 73.4* | 3.2 | 1.8 | -4.5 | 0.3 | -1.8
CC12CCC(C(=O)N(CSC(=S)N/N=C\c3ccccc3O)C1=O)C2(C)C (stereo not drawn) | 1.6 | 65.6* | -104.2 | -9.5 | -0.4 | 104.2*
COc1ccc(NC(=O)c2cn(-c3ccccc3)nc2-c2cc3ccccc3o2)cc1 | -0.2 | -2.0 | -81.3 | -5.0 | 0.8 | 81.3*
COc1ccc(S(=O)(=O)N(C)C[C@@H]2Oc3ncccc3C(=O)N([C@H](C)CO)C[C@@H]2C)cc1 | nt | -2.9 | nt | 3.7[16.7 µM] | nt | nt
CC(=O)Nc1ccc(NC(=O)/C=C/c2ccc3c(c2)OCO3)cc1 | -0.8 | -11.8 | -11.2 | nt | -0.9 | 11.2
C[C@H](CO)N1C[C@H](C)[C@@H](CN(C)S(=O)(=O)c2cccs2)Oc2c(NS(C)(=O)=O)cccc2C1=O | nt | -16.9 | nt | 1.7[16.7 µM] | nt | nt
COc1ccccc1NS(=O)(=O)c1cc(NC(=O)CCC2CCCC2)ccc1N1CCOCC1 | nt | -0.2 | 23.9 | 119.0* | -0.9 | -23.9
